In one data set the target is CYP1A2 (Homo sapiens, UniProt P05177). As to the kind of experiment: Cytochrome P450 phenotyping. It is filed as in vitro ADME. The settings on record: recombinant human CYP1A2; with NADPH; 60 minutes; n = 1. Put shortly:
(§1)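 Recombinant human CYPs prepared at CYP1A2 200 nM, CYP2B6/2C8 250 nM, CYP2C9 100 nM, CYP2D6 50 nM. Test compound added as 2 μM DMSO dosing solution on ice. Plate prewarmed, then 8 mM NADPH solution or blank buffer added. Incubation 60 min (1A2, 2B6, 2C8) or 30 min (2C9, 2D6). Stopped with acetonitrile plus internal standard; supernatant by LC-MS/MS; n = 1.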

A further data set has as its target CYP2D6 (Homo sapiens, UniProt P10635). As to the kind of experiment: Cytochrome P450 phenotyping. It is filed as in vitro ADME. The settings on record: recombinant human CYP2D6; with NADPH; 30 minutes; n = 1. An outline of the steps: as §1
The next data set concerns the target CYP2C8 (Homo sapiens, UniProt P10632). As to the kind of experiment: Cytochrome P450 phenotyping. It is filed as in vitro ADME. The conditions noted are these: recombinant human CYP2C8; with NADPH; 60 minutes; n = 1. An outline of the steps: as §1
A further data set concerns the target CYP2C9 (Homo sapiens, UniProt P11712). Kind of data set: Cytochrome P450 phenotyping. The conditions noted are these: recombinant human CYP2C9; with NADPH; 30 minutes; n = 1. In kind it is in vitro ADME. An outline of the steps: as §1
A further data set relates to IL-4. Kind of data set: Human whole blood potency, blockade of IL-4. In kind it is cell-based. The settings on record: unpublished data.
For the next data set, the system named is IFN-γ. As to the kind of experiment: Human whole blood potency, blockade of IFN-γ. It is filed as cell-based. The conditions noted are these: unpublished data.
The next data set addresses CYP3A4 (Homo sapiens, UniProt P08684). As to the kind of experiment: Cytochrome P450 phenotyping. It is filed as in vitro ADME. The conditions noted are these: recombinant human CYP3A4; with NADPH; 30 minutes; n = 1. Put shortly:
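Recombinant human CYP3A4 was prepared at 100 nM, and a 2 μM dosing solution of test compound in DMSO was added on ice. After prewarming, 8 mM NADPH solution or blank buffer was added for 30 minutes. Acetonitrile with internal standard stopped the reaction. The plate was shaken and centrifuged, and the supernatant was analysed by LC-MS/MS; n = 1.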

CYP1A2, sequence (P05177 whole entry): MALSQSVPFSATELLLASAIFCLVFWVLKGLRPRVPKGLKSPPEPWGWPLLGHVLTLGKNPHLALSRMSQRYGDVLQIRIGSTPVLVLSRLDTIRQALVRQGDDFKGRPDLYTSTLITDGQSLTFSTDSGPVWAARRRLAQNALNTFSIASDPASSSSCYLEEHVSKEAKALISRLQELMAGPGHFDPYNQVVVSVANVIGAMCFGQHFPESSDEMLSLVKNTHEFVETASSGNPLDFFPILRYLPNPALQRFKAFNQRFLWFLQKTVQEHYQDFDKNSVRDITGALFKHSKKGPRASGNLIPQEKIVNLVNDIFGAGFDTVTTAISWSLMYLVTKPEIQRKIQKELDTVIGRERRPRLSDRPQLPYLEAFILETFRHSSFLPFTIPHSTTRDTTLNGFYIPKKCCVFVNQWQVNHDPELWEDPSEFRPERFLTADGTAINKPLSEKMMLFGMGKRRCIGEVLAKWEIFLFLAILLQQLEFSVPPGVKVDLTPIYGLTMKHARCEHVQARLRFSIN
CYP2C9, sequence (P11712 whole entry): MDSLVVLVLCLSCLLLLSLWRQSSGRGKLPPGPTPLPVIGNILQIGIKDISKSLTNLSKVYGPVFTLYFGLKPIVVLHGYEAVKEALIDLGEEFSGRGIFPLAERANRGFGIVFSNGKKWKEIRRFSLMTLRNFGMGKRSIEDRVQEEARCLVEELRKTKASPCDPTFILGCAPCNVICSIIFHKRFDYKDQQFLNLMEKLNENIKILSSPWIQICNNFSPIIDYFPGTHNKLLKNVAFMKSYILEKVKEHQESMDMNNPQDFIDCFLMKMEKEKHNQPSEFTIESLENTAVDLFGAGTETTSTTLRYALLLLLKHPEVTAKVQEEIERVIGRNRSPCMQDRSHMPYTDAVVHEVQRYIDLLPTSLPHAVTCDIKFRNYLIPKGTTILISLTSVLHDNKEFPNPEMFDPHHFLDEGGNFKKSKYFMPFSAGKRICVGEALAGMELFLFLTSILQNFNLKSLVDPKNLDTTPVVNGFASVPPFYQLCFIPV
CYP2D6, sequence (P10635 whole entry): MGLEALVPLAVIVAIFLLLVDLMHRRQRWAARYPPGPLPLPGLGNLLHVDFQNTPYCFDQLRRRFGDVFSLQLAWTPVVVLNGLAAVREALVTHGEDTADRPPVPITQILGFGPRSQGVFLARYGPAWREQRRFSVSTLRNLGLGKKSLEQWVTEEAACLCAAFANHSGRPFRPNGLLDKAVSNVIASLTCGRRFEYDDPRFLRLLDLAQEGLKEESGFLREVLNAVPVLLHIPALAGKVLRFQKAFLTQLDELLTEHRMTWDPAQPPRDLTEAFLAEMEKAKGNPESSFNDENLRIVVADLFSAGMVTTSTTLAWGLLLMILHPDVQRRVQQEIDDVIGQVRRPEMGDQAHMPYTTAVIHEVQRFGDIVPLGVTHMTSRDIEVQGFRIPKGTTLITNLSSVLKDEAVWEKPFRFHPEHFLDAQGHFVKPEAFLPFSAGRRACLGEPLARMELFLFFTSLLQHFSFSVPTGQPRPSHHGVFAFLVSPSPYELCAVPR
CYP2C8, sequence (P10632 whole entry): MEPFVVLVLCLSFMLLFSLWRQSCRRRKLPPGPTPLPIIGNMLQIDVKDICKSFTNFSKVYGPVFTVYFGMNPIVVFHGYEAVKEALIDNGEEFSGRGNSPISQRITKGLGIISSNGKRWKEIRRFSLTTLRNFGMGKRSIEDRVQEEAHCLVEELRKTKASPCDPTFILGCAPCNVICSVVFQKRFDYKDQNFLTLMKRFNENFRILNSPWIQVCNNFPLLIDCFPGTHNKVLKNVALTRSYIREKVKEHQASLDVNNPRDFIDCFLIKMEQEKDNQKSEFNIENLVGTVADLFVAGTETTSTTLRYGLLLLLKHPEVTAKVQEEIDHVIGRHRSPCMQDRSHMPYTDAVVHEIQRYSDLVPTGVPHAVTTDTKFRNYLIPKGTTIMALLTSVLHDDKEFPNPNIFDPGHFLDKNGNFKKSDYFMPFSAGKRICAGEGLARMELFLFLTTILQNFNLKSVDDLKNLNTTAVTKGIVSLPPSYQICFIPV
CYP3A4, sequence (P08684 whole entry): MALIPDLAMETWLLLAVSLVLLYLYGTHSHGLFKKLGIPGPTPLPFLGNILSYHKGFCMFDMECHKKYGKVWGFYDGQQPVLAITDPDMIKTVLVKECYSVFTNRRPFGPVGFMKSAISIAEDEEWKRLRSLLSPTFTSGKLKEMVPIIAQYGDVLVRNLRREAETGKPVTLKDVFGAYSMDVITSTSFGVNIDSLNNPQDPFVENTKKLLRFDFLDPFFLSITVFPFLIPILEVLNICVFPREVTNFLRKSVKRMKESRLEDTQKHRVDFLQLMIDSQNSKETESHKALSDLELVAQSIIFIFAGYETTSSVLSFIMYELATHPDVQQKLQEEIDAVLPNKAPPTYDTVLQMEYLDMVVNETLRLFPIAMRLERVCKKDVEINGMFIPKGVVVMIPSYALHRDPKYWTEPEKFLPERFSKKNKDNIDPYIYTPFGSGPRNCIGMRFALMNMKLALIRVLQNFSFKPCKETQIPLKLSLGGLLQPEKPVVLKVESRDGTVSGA

Turning to `CCOc1ccc(NC(C)=O)cc1` [phenacetin, reference compound], at CYP1A2, the “Percentage Remaining” value is 15.1%.

`CCc1cccc2cc(C(O)CNC(C)(C)C)oc12` (stereo not shown) [bufuralol]: the “Percentage Remaining” value on CYP2D6 stood at 2.48%.

For the molecule `CC(=O)O[C@H]1C(=O)[C@@]2(C)[C@H]([C@H](OC(=O)c3ccccc3)[C@]3(O)C[C@H](OC(=O)[C@H](O)[C@@H](NC(=O)c4ccccc4)c4ccccc4)C(C)=C1C3(C)C)[C@]1(OC(C)=O)CO[C@@H]1C[C@@H]2O` [paclitaxel, reference compound], the “Percentage Remaining” value at CYP2C8 amounted to 0.852%.

`O=C(O)Cc1ccccc1Nc1c(Cl)cccc1Cl` [diclofenac]: on CYP2C9, the “Percentage Remaining” value is recorded as 2.83%.

On to `N#CC[C@H](C1CCCC1)n1cc(-c2ncnc3[nH]ccc23)cn1` [ruxolitinib], for which the “level required for blockade of IL-4 (human whole blood potency)” value in the data set on IL-4 worked out at 564 nM. Also, the “level required for blockade of IFN-γ (human whole blood potency)” value in the data set on IFN-γ is reported as 305 nM.

For `Cc1ncc2n1-c1ccc(Cl)cc1C(c1ccccc1F)=NC2` [midazolam, reference compound], the “Percentage Remaining” value on CYP3A4 stood at 0.252%.
